Data published in ChEMBL document CHEMBL4052832, “Selective Inhibitors of Human Neuraminidase 3” (J Med Chem, 2018).
Converted amounts (≈) assume the structure as drawn. The source made the active and inactive calls. No cut-off for these calls is given here.

Legend:
[1] = target: Sialidase-1 (Mus musculus) (UniProt O35657); experiment: Inhibition of NEU1 in NEU3/NEU4 double knockout C57BL6 mouse brain homogenate up to 150 uM using 4MU-NANA as substrate after 30 mins
In short: (§1)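 Brains from 12-week-old WT, neu1−/−, neu3−/− or neu3−/−neu4−/− mice, snap-frozen and homogenized in water; protein by Bradford. Acidic neuraminidase assayed at pH 4.6 using homogenate equal to 300 μg protein, inhibitor 0–150 μM and 200 μM 4MU-NANA, 37 °C for 30 min. Stopped with 0.4 M glycine pH 10.5. Activity relative to no-inhibitor, mean ± SD of 6–12 experiments.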

[2] = target: Sialidase NEU1/NEU4 (Mus musculus) (UniProt O35657+Q8BZL1); experiment: Inhibition of NEU1/NEU4 in NEU3 knockout C57BL6 mouse brain homogenate up to 150 uM using 4MU-NANA as substrate after 30 mins relative to control; in short: as §1
[3] = target: Sialidase NEU3/NEU4 (Mus musculus) (UniProt Q9JMH7+Q8BZL1); experiment: Inhibition of NEU3/NEU4 in NEU1 knockout C57BL6 mouse brain homogenate using 4MU-NANA as substrate after 30 mins; in short: as §1
Chain of Sialidase NEU3/NEU4 (Mus musculus) (Q8BZL1 whole entry, looked up): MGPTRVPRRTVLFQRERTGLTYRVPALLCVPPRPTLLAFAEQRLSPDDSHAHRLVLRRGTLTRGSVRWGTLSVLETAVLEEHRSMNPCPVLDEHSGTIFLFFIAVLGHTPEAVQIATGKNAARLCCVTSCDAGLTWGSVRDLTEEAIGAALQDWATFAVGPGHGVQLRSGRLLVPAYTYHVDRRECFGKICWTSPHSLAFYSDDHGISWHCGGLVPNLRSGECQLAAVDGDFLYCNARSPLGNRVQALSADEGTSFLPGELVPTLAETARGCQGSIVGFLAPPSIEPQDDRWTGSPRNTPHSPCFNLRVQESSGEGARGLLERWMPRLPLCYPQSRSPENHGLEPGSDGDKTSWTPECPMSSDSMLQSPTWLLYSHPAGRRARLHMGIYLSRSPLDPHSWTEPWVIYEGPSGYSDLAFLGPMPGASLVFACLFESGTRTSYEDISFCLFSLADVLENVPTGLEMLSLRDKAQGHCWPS
Chain of Sialidase NEU3/NEU4 (Mus musculus) (Q9JMH7 whole entry, looked up): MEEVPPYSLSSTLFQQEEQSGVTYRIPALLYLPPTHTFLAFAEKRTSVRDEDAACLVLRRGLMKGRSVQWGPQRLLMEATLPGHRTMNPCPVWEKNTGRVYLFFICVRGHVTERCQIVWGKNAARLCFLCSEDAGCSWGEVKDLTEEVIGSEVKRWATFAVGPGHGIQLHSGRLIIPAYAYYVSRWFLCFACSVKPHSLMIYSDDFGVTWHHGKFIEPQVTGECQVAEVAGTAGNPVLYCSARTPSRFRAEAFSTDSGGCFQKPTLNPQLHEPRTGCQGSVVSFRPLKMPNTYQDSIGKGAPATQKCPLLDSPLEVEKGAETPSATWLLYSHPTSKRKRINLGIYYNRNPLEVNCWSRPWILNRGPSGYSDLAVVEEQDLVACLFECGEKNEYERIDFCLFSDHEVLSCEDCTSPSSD

[4] = target: Sialidase-1 (Mus musculus) (UniProt O35657); experiment: Inhibition of NEU1 in C57BL6 mouse brain homogenate using 4MU-NANA as substrate at 150 uM after 30 mins; in short: as §1
[5] = target: Sialidase-1 (Mus musculus) (UniProt O35657); experiment: Inhibition of NEU1 in C57BL6 mouse brain homogenate assessed as residual activity at 50 uM using 4MU-NANA as substrate after 30 mins relative to control; in short: as §1
[6] = target: T1, Sialidase-4 (Homo sapiens, UniProt Q8WWR8); experiment: Inhibition of human N-terminal MBP-fused NEU4 expressed in Escherichia coli using GM3 as substrate preincubated for 15 mins followed by substrate addition measured after 30 mins by fluorescence based assay
T1 sequence (Q8WWR8 whole entry): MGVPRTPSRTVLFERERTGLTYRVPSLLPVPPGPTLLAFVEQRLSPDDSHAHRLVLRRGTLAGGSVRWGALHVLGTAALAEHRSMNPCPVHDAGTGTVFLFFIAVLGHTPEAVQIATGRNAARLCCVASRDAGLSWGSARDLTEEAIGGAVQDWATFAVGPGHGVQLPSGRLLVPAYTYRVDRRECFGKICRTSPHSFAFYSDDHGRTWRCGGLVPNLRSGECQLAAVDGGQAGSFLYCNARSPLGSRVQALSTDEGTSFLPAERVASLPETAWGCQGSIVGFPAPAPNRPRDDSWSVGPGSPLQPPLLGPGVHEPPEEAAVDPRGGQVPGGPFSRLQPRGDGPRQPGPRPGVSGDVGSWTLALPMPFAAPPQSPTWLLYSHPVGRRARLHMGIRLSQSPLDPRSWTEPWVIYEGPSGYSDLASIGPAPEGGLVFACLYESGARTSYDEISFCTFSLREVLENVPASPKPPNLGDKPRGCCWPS

[7] = target: T2, Sialidase-3 (Homo sapiens, UniProt Q9UQ49); experiment: Inhibition of human N-terminal MBP-fused NEU3 expressed in Escherichia coli using GM3 as substrate preincubated for 15 mins followed by substrate addition measured after 30 mins by fluorescence based assay
T2 sequence (Q9UQ49 whole entry): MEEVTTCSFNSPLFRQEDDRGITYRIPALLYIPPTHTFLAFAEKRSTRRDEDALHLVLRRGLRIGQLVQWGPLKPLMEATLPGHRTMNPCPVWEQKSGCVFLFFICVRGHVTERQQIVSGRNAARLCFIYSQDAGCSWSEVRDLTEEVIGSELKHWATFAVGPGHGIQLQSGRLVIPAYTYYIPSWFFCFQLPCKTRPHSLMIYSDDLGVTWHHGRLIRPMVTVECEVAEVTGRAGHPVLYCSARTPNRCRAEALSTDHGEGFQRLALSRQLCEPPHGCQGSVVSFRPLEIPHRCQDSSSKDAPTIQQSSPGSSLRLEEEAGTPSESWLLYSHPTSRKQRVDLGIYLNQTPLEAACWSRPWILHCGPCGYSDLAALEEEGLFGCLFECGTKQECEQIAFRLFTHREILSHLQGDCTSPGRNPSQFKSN
In short: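 GM3 hydrolysis in 0.1 M sodium acetate pH 4.5. Serially diluted inhibitors preincubated with enzyme 15 min at 0 °C, then GM3 added to 500 μM for 30 min at 37 °C. Quenched with fresh 0.2 M sodium borate pH 10.2, then malononitrile added to form a fluorescent adduct with freed sialic acid; ex 357/em 434 nm.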

[8] = target: T1, Sialidase-4; experiment: Inhibition of human N-terminal MBP-fused NEU4 expressed in Escherichia coli using 4MU-NANA as substrate preincubated for 15 mins followed by substrate addition measured every minute for 30 mins by fluorescence based assay
[9] = target: T2, Sialidase-3; experiment: Inhibition of human N-terminal MBP-fused NEU3 expressed in Escherichia coli using 4MU-NANA as substrate preincubated for 15 mins followed by substrate addition measured every minute for 30 mins by fluorescence based assay
[10] = target: T3, Sialidase-1 (Homo sapiens, UniProt Q99519); experiment: Inhibition of human CathA-IRES-6His-tagged NEU1 expressed in HEK293T cells using 4MU-NANA as substrate preincubated for 15 mins followed by substrate addition measured every minute for 30 mins by fluorescence based assay; assay type: cell-based; conditions: hek-293t
In short: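 Ki determination. Enzyme preincubated with serially diluted inhibitor 15 min at 0 °C, then serial 4MU-NANA concentrations added.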

[11] = target: T1, Sialidase-4; experiment: Inhibition of human N-terminal MBP-fused NEU4 expressed in Escherichia coli using 4MU-NANA as substrate preincubated for 15 mins followed by substrate addition measured after 30 mins by fluorescence based assay
[12] = target: T2, Sialidase-3; experiment: Inhibition of human N-terminal MBP-fused NEU3 expressed in Escherichia coli using 4MU-NANA as substrate preincubated for 15 mins followed by substrate addition measured after 30 mins by fluorescence based assay
[13] = target: T3, Sialidase-1; experiment: Inhibition of human CathA-IRES-6His-tagged NEU1 expressed in HEK293T cells using 4MU-NANA as substrate preincubated for 15 mins followed by substrate addition measured after 30 mins by fluorescence based assay; assay type: cell-based, HEK-293T
[14] = Inhibition in C57BL6 mouse brain homogenate at 10 uM using 4MU-NANA as substrate after 30 mins relative to control
[15] = Kinetic solubility of compound in 0.9% NaCl at 10 mM incubated in supersonic bath for 30 mins measured after 24 hrs by LC-MS analysis; assay type: physicochemical; conditions: read-out: Kinetic_solubility
In short: (§2)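 Kinetic solubility. 10 mM DMSO stock diluted 1:100 into 0.1 M Tris-HCl pH 7.4, Prisma HT buffer, or 0.9% NaCl in water (final 1% DMSO). Sonicated 30 min at 25 °C, equilibrated 24 h at 25 °C, filtered (0.2 μm), diluted in MeOH and analysed by LC-MS. Single measurements.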

[16] = Kinetic solubility of compound in Tris-HCl buffer at pH 7.4 at 10 mM incubated in supersonic bath for 30 mins measured after 24 hrs by LC-MS analysis; assay type: physicochemical; conditions: Tris-HCl buffer, pH 7.4; read-out: Kinetic_solubility; in short: as §2
[17] = Kinetic solubility of compound in Prisma HT 6.5 buffer at pH 7.4 at 10 mM incubated in supersonic bath for 30 mins measured after 24 hrs by LC-MS analysis; assay type: physicochemical; conditions: pH 6.5, in the assay text read “at pH 6.5” for “at pH 7.4”, read-out: Kinetic_solubility; in short: as §2
[18] = Octanol-water partition coefficient, log D of compound at pH 7.4 at 10 uM after 2 hrs by LC-MS based shake flask analysis; assay type: physicochemical
In short: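 Shake-flask log D at pH 7.4. Octanol and 0.1 M Tris-HCl pH 7.4, mutually saturated. Compound at 10 μM in buffer with 0.1% DMSO, at two octanol:buffer ratios, each in triplicate.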

SMILES: CC(=O)N[C@H]1[C@H]([C@H](O)[C@H](O)Cn2cc(-c3ccc(-c4ccccc4)cc3)nn2)OC(C(=O)O)=C[C@@H]1O
- inhibition [1]: inactive
- inhibition [2]: 20%
- inhibition [3]: Active
- inhibition [4]: inactive
- Activity [5]: 60%
- IC50 [6]: 3.7 µM
- IC50 [7]: 12 µM
- Ki [8]: 0.26 µM
- Ki [9]: 0.28 µM
- Ki [10]: Not Active
- IC50 [11]: 0.52 µM
- IC50 [12]: 0.7 µM
- IC50 [13]: > 500 µM
- inhibition [14]: < 70%

SMILES: CC(=O)N[C@H]1[C@H]([C@H](O)[C@H](O)Cn2cc(-c3ccc(C(=O)O)cc3)nn2)OC(C(=O)O)=C[C@@H]1O
- IC50 [11]: 3 µM
- IC50 [12]: 1.1 µM
- IC50 [13]: 240 µM

SMILES: CC(=O)N[C@H]1[C@H]([C@H](O)[C@H](O)Cn2cc(-c3ccc(Oc4ccccc4)cc3)nn2)OC(C(=O)O)=C[C@@H]1O
- IC50 [13]: > 500 µM

SMILES: CC(=O)N[C@H]1[C@H]([C@H](O)[C@H](O)Cn2cc(-c3ccc(C(=O)O)cc3)nn2)OC(C(=O)O)=C[C@@H]1NC(=O)NCCC(=O)O
- IC50 [12]: > 500 µM
- IC50 [13]: > 500 µM

SMILES: CCCOC(=O)C1=C[C@H](O)[C@@H](NC(C)=O)[C@H]([C@H](O)[C@H](O)Cn2cc(-c3ccc(-c4ccccc4)cc3)nn2)O1
- solubility kinetic at 24 h, 10000 µM [15]: 2.4 µg/mL (≈ 4.47 µM)
- solubility kinetic at 24 h, 10000 µM [16]: 2.8 µg/mL (≈ 5.22 µM)
- solubility kinetic at 24 h, 10000 µM [17]: 1.7 µg/mL (≈ 3.17 µM)

SMILES: CCOC(=O)C1=C[C@H](O)[C@@H](NC(C)=O)[C@H]([C@H](O)[C@H](O)Cn2cc(-c3ccc(-c4ccccc4)cc3)nn2)O1
- solubility kinetic at 24 h, 10000 µM [15]: 3.7 µg/mL (≈ 7.08 µM)
- solubility kinetic at 24 h, 10000 µM [16]: 13.8 µg/mL (≈ 26.4 µM)
- solubility kinetic at 24 h, 10000 µM [17]: 3.2 µg/mL (≈ 6.12 µM)
- logD at 2 h, 10 µM [18]: 3.4

SMILES: CC(=O)N[C@H]1[C@H]([C@H](O)[C@H](O)Cn2cc(-c3ccc(CO)cc3)nn2)OC(C(=O)O)=C[C@@H]1O
- logD at 2 h, 10 µM [18]: < -1.5

SMILES: CC(=O)N[C@H]1[C@H]([C@H](O)[C@H](O)Cn2cc(-c3ccc(C(=O)O)cc3)nn2)OC(C(=O)O)=C[C@@H]1NC(=N)N
- IC50 [11]: 24 µM
- IC50 [12]: 0.61 µM
- IC50 [13]: > 500 µM
